Test results taken from ChEMBL document CHEMBL4219124, “Alleviating CYP and hERG liabilities by structure optimization of dihydrofuran-fused tricyclic benzo[d]imidazole series - Potent, selective and orally efficacious microsomal prostaglandin E synthase-1 (mPGES-1) inhibitors: Part-2” (Bioorg Med Chem Lett, 2018).

System: Cavia porcellus
Assay: Analgesic activity in Dunkin-Hartley guinea pig hyperalgesia pain model assessed as inhibition of LPS-induced hyperalgesia at 10 mg/kg, po administered 2 hrs prior to LPS challenge measured after 4.5 hrs relative to control
Format: functional
Procedure, shortened: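 Guinea pigs received compound orally, once daily, at 10, 30 or 100 mg/kg, 2 h before LPS was injected into the plantar surface of the right paw. Saline-injected animals served as the comparison for thermal hyperalgesia. Plasma and brain drug levels taken 7 h after dosing, mean of n = 6–9 per group, from a single experiment.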

O=C(O)Cc1ccccc1Nc1c(Cl)cccc1Cl [DICLOFENAC]
inhibition in vivo at 10 mg/kg: 85%
